Assay results as given in ChEMBL document CHEMBL1144257, “5-Chloroindoloyl glycine amide inhibitors of glycogen phosphorylase: synthesis, in vitro, in vivo, and X-ray crystallographic characterization” (Bioorg Med Chem Lett, 2005).
pIC50: −log10 of the molar value.

How the values were obtained:
[1] = biological target: T1, Glycogen phosphorylase, liver form (Homo sapiens, UniProt P06737); experiment: Inhibitory concentration against glycogen phosphorylase
T1 sequence (P06737 whole entry): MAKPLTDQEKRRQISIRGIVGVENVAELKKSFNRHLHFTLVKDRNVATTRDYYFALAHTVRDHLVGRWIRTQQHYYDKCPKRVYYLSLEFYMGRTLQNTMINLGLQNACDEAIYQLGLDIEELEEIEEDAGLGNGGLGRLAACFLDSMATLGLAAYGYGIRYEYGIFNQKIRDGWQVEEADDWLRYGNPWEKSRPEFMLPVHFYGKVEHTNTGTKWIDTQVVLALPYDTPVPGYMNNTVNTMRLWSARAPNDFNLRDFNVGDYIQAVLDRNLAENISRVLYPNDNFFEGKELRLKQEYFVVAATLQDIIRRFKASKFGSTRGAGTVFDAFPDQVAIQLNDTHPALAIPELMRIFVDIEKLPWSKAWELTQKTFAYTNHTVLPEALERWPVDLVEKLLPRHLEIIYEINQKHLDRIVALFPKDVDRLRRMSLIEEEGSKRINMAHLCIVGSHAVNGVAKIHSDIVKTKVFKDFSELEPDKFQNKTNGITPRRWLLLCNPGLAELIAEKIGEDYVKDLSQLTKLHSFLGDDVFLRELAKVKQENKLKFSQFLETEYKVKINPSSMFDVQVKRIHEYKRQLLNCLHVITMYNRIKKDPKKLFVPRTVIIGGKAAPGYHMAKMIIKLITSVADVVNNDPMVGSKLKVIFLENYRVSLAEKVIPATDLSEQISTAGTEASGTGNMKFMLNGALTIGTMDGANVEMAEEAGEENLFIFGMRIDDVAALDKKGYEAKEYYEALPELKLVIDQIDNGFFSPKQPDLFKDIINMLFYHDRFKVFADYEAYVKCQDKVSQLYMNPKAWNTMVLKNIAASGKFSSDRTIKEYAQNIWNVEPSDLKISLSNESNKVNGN

Mus musculus = experiment: In-vivo minimum effective dose (MED) for reduction of plasma glucose in mouse after 3 hours; type: functional; details: read-out: MED
In short: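 Fed diabetic ob/ob mice, oral dosing in neat PEG400, starting at […] and then at successively lower doses. Plasma glucose measured 3h post-dose. Lowering is expressed as percent decrease versus vehicle-treated controls within the same experiment, with significance by unpaired t-test on group mean glucose. MED is the lowest dose giving reduction.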

SK-HEP1 = experiment: Inhibitory concentration against human SK-Hep-1 cells (hepatoma cell line); type: functional, cell-based
In short: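 SK-HEP-1 cells carrying pre-labeled ¹⁴C-glycogen, with phosphorylase activated by forskolin. Glycogenolysis is the ¹⁴C-glycogen (dpm) difference between basal and forskolin-treated cells. Inhibition is expressed as percent of forskolin-induced glycogenolysis in DMSO controls. IC50 from a 6-point curve (0.1–30μM), triplicate points, mean of ≥2 independent experiments where repeated.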

| Compound | pIC50 [1] | minimal effective dose (Mus musculus) | pIC50 (SK-HEP1) |
| --- | --- | --- | --- |
| COCCN(C(=O)CNC(=O)c1cc2cc(Cl)ccc2[nH]1)C1CCCC1 | 6.70 | > 10 mg/kg | 5.82 |
| O=C(NCC(=O)N(CCO)CC1CCCO1)c1cc2cc(Cl)ccc2[nH]1 (stereo not drawn) | 6.26 | – | 5.24 |
| O=C(NCC(=O)N(CCO)Cc1cccnc1)c1cc2cc(Cl)ccc2[nH]1 | 5.96 | – | – |
| NCCN(C(=O)CNC(=O)c1cc2cc(Cl)ccc2[nH]1)C1CCCC1 | 5.80 | – | – |
| O=C(NCC(=O)N(CCN1CCOCC1)C1CCCC1)c1cc2cc(Cl)ccc2[nH]1 | 5.82 | – | – |
| CN(CC1CC1)C(=O)CNC(=O)c1cc2cc(Cl)ccc2[nH]1 | 6.33 | – | 5.92 |
| CN(C(=O)CNC(=O)c1cc2cc(Cl)ccc2[nH]1)C1CCC1 | 6.77 | – | 6.00 |
| CC(CCO)N(C(=O)CNC(=O)c1cc2cc(Cl)ccc2[nH]1)C1CCCC1 (stereo not drawn) | 6.68 | – | 5.85 |
| O=C(NCC(=O)N(CCO)C1CCSC1)c1cc2cc(Cl)ccc2[nH]1 (stereo not drawn) | 6.47 | – | 5.30 |
| CCCN(CCO)C(=O)CNC(=O)c1cc2cc(Cl)ccc2[nH]1 | 6.82 | > 25 mg/kg | 6.31 |
| O=C(NCC(=O)N(CC(O)CO)C1CCCC1)c1cc2cc(Cl)ccc2[nH]1 (stereo not drawn) | 7.27 | 10 mg/kg | 5.89 |
| CN(CCc1ccccc1)C(=O)CNC(=O)c1cc2cc(Cl)ccc2[nH]1 | < 5.00 | – | – |
| CN(C(=O)CNC(=O)c1cc2cc(Cl)ccc2[nH]1)C1CCN(C=O)C1 (stereo not drawn) | 6.60 | – | 4.72 |
| O=C(NCC(=O)N(CCO)Cc1ncc[nH]1)c1cc2cc(Cl)ccc2[nH]1 | 6.37 | – | 4.85 |
| CN(C(=O)CNC(=O)c1cc2cc(Cl)ccc2[nH]1)C1CCC(O)CC1 (stereo not drawn) | 5.68 | – | – |
| O=C(NCC(=O)N(CCO)C1CCCCCCCCCCC1)c1cc2cc(Cl)ccc2[nH]1 | 6.02 | – | < 4.52 |
| O=C(NCC(=O)N(CCOCc1ccccc1)C1CCCC1)c1cc2cc(Cl)ccc2[nH]1 | 5.80 | – | – |
| CN(C(=O)CNC(=O)c1cc2cc(Cl)ccc2[nH]1)c1ccccc1 | 6.68 | – | 5.15 |
| O=C(NCC(=O)N(CCO)Cc1ccccc1)c1cc2cc(Cl)ccc2[nH]1 | 6.49 | – | 5.60 |
| O=C(NCC(=O)N(CCO)C1CCCCCCCCC1)c1cc2cc(Cl)ccc2[nH]1 | 6.68 | – | < 4.52 |
| CN(C(=O)CNC(=O)c1cc2cc(Cl)ccc2[nH]1)C1CC1 | 6.17 | – | – |
| CN1CCC(N(C)C(=O)CNC(=O)c2cc3cc(Cl)ccc3[nH]2)C1 (stereo not drawn) | 5.02 | – | – |
| O=C(NCC(=O)N(CCO)C1CCS(=O)(=O)CC1)c1cc2cc(Cl)ccc2[nH]1 | 7.92 | – | < 4.52 |
| CN(CCO)C(=O)CNC(=O)c1cc2cc(Cl)ccc2[nH]1 | 6.24 | – | 5.40 |
| CCCCN(C(=O)CNC(=O)c1cc2cc(Cl)ccc2[nH]1)C1CCCC1 | 7.09 | – | 5.03 |

| Compound | pIC50 [1] | minimal effective dose (Mus musculus) | pIC50 (SK-HEP1) |
| --- | --- | --- | --- |
| O=C(NCC(=O)N(C(CO)CO)C1CCCC1)c1cc2cc(Cl)ccc2[nH]1 | 6.46 | – | 5.03 |
| CN(Cc1ccncc1)C(=O)CNC(=O)c1cc2cc(Cl)ccc2[nH]1 | 5.80 | – | – |
| O=C(NCC(=O)N(CCCO)C1CCCC1)c1cc2cc(Cl)ccc2[nH]1 | 7.38 | > 10 mg/kg | 6.12 |
| CC(C)OCCN(C(=O)CNC(=O)c1cc2cc(Cl)ccc2[nH]1)C1CCCC1 | 5.96 | – | – |
| O=C(NCC(=O)N(CCO)C1CC1)c1cc2cc(Cl)ccc2[nH]1 | 6.70 | – | 5.34 |
| CN(C)CCCN(C(=O)CNC(=O)c1cc2cc(Cl)ccc2[nH]1)C1CCCC1 | 5.30 | – | – |
| CC(O)CN(C(=O)CNC(=O)c1cc2cc(Cl)ccc2[nH]1)C1CCCC1 (stereo not drawn) | 7.80 | – | 5.89 |
| NC(=O)CN(C(=O)CNC(=O)c1cc2cc(Cl)ccc2[nH]1)C1CCCC1 | 5.34 | – | – |
| NCCCN(C(=O)CNC(=O)c1cc2cc(Cl)ccc2[nH]1)C1CCCC1 | 5.52 | – | – |
| O=C(NCC(=O)N(CCCCO)C1CCCC1)c1cc2cc(Cl)ccc2[nH]1 | 5.41 | – | – |
| CC(O)(CO)CN(C(=O)CNC(=O)c1cc2cc(Cl)ccc2[nH]1)C1CCCC1 (stereo not drawn) | 7.08 | > 10 mg/kg | 5.62 |
| CCCN(C(=O)CNC(=O)c1cc2cc(Cl)ccc2[nH]1)C1CCCC1 | 6.47 | – | – |
| O=C(NCC(=O)N(CCO)C1CCCCCCC1)c1cc2cc(Cl)ccc2[nH]1 | 7.49 | – | 4.92 |
| CN(Cc1ccccn1)C(=O)CNC(=O)c1cc2cc(Cl)ccc2[nH]1 | 5.82 | – | – |
| CN(C)CCN(C(=O)CNC(=O)c1cc2cc(Cl)ccc2[nH]1)C1CCCC1 | 5.01 | – | – |
| CC(C)OCCCN(C(=O)CNC(=O)c1cc2cc(Cl)ccc2[nH]1)C1CCCC1 | 6.17 | – | – |
| O=C(NCC(=O)N(C1CCCC1)C1CCCC1)c1cc2cc(Cl)ccc2[nH]1 | 6.18 | – | – |
| CN(C(=O)CNC(=O)c1cc2cc(Cl)ccc2[nH]1)c1ccccn1 | 6.47 | – | 5.00 |
| O=C(NCC(=O)N(CCO)CC1CC1)c1cc2cc(Cl)ccc2[nH]1 | 6.80 | > 10 mg/kg | 5.82 |
| C=CCN(C(=O)CNC(=O)c1cc2cc(Cl)ccc2[nH]1)C1CCCC1 | 7.02 | – | 6.05 |
| N#CCCN(C(=O)CNC(=O)c1cc2cc(Cl)ccc2[nH]1)C1CCCC1 | 6.85 | – | 6.12 |
| O=C(O)CN(C(=O)CNC(=O)c1cc2cc(Cl)ccc2[nH]1)C1CCCC1 | 6.59 | – | < 5.00 |
| CN(C(=O)CNC(=O)c1cc2cc(Cl)ccc2[nH]1)c1cccnc1 | 6.48 | – | 5.77 |
| COCCCN(C(=O)CNC(=O)c1cc2cc(Cl)ccc2[nH]1)C1CCCC1 | 6.43 | – | – |
| O=C(NCC(=O)N(CCO)C1CCOC1)c1cc2cc(Cl)ccc2[nH]1 (stereo not drawn) | 7.26 | – | 5.74 |

| Compound | pIC50 [1] | minimal effective dose (Mus musculus) | pIC50 (SK-HEP1) |
| --- | --- | --- | --- |
| COCC(O)CN(C(=O)CNC(=O)c1cc2cc(Cl)ccc2[nH]1)C1CCCC1 (stereo not drawn) | 7.00 | – | 6.06 |
| O=C(NCC(=O)N(CCO)C1CCc2ccccc21)c1cc2cc(Cl)ccc2[nH]1 (stereo not drawn) | 7.31 | – | 5.74 |
| O=C(NCC(=O)N(CCO)C1CCCCCCCC1)c1cc2cc(Cl)ccc2[nH]1 | 7.09 | – | 4.55 |
| CC(C)CN(C)C(=O)CNC(=O)c1cc2cc(Cl)ccc2[nH]1 | 6.64 | – | 6.21 |
| COCC(N)CN(C(=O)CNC(=O)c1cc2cc(Cl)ccc2[nH]1)C1CCCC1 (stereo not drawn) | 5.92 | – | – |
| CN(C(=O)CNC(=O)c1cc2cc(Cl)ccc2[nH]1)C(C)(C)C | 6.17 | – | – |
| CN(C(=O)CNC(=O)c1cc2cc(Cl)ccc2[nH]1)C1CCN(C=O)CC1 | 5.08 | – | – |
| CCCCN(C)C(=O)CNC(=O)c1cc2cc(Cl)ccc2[nH]1 | 6.82 | – | 5.85 |
| CN(Cc1cccnc1)C(=O)CNC(=O)c1cc2cc(Cl)ccc2[nH]1 | 5.72 | – | – |
| CN(CC(F)(F)F)C(=O)CNC(=O)c1cc2cc(Cl)ccc2[nH]1 | 5.72 | – | – |
| CC(C)N(CCO)C(=O)CNC(=O)c1cc2cc(Cl)ccc2[nH]1 | 6.68 | > 10 mg/kg | 5.47 |
| CN(Cc1ccccc1)C(=O)CNC(=O)c1cc2cc(Cl)ccc2[nH]1 | 6.26 | – | < 5.00 |
| CC(C)(C)N(CCO)C(=O)CNC(=O)c1cc2cc(Cl)ccc2[nH]1 | 6.54 | – | 5.17 |
| CCOC(=O)CN(C(=O)CNC(=O)c1cc2cc(Cl)ccc2[nH]1)C1CCCC1 | 6.28 | – | 5.28 |
| CN(C(=O)CNC(=O)c1cc2cc(Cl)ccc2[nH]1)C1CCOCC1 | 6.29 | – | 5.47 |
| NC(CO)CN(C(=O)CNC(=O)c1cc2cc(Cl)ccc2[nH]1)C1CCCC1 (stereo not drawn) | 6.29 | – | 5.08 |
| CC(C)OCC(O)CN(C(=O)CNC(=O)c1cc2cc(Cl)ccc2[nH]1)C1CCCC1 (stereo not drawn) | 6.03 | – | – |
| CCN(C(=O)CNC(=O)c1cc2cc(Cl)ccc2[nH]1)C1CCCC1 | 6.68 | – | 6.39 |
| CN(C(=O)CNC(=O)c1cc2cc(Cl)ccc2[nH]1)C1CCCCCC1 | 6.49 | – | < 5.00 |
| O=C(NCC(=O)N(CCO)C1CCS(=O)(=O)C1)c1cc2cc(Cl)ccc2[nH]1 (stereo not drawn) | 5.89 | – | – |
| CN(C)C(=O)CN(C(=O)CNC(=O)c1cc2cc(Cl)ccc2[nH]1)C1CCCC1 | 6.39 | – | 4.89 |
| O=C(NCC(=O)N(CCO)C1CCCCCC1)c1cc2cc(Cl)ccc2[nH]1 | 7.52 | – | 5.64 |
| O=C(NCC(=O)N(CCO)Cc1ccco1)c1cc2cc(Cl)ccc2[nH]1 | 6.59 | – | 5.82 |
| CN(C(=O)CNC(=O)c1cc2cc(Cl)ccc2[nH]1)C1CCS(=O)(=O)C1 (stereo not drawn) | 6.39 | – | 5.70 |
